From ChEMBL document CHEMBL1126585, “Effect of N-methyl substitution of the peptide bonds in luteinizing hormone-releasing hormone agonists” (J Med Chem, 1993) come the findings set out here.

The species entered for data set [1] is Rattus norvegicus. As to the kind of experiment: Tested in vitro for LH release from cultured rat pituitary cells, activity is expressed as pD2 value. The format is functional, Pituitary gland cell. The essentials: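 Cultured rat pituitary cells; LH release measured across agonist concentrations; pD2 = negative log of agonist concentration giving 50% of maximal LH release.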

Data set [2] is described as follows: Clearance in rat after iv dose (100 ug/kg). The data set is classed as ADME, organism-based. The settings on record: in vivo, 0.1 mg/kg. The essentials: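 Castrate male rats given 100 μg/kg iv bolus; blood sampled over 6 h with EDTA anticoagulant. Plasma levels by RIA with antibody recognizing C-terminal Leu-Arg-Pro-NHEt or Leu-Arg-Pro-GlyNH₂ (rabbit antisera C-402 with [125I-Tyr⁵]leuprolide tracer, or 5328W with [125I-Tyr⁵,DLys⁶]LHRH). AUC by trapezoidal rule; whole-body clearance = dose/AUC, mL/min per kg.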

The subject of a further data set is chymotrypsin. As to the kind of experiment: Chymotrypsin degradation half-life was determined. The data set is classed as ADME.
The species entered for data set [3] is Rattus norvegicus. Kind of data set: Intestinal stability against rat jejunum sac, activity is expressed as T1/2. The format is functional. The essentials:
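Rat jejunal sac in vitro; T1/2 taken as time, in min, for lumenal compound concentration to fall by 50%.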

Structures are written as SMILES. Square brackets hold non-standard residues; d marks the D form. Peptide text beside a SMILES is read from it. pGlu = O=C1CC[C@@H](C(=O)O)N1

In the case of `CC(C)C[C@H](NC(=O)[C@@H](Cc1ccc2ccccc2c1)NC(=O)[C@H](Cc1ccc(O)cc1)NC(=O)[C@H](CO)NC(=O)[C@H](Cc1cccc2ccccc12)N(C)C(=O)[C@H](Cc1c[nH]cn1)NC(=O)[C@@H]1CCC(=O)N1)C(=O)N[C@@H](CCCN=C(N)N)C(=O)N1CCC[C@H]1C(=O)NCC(N)=O`, the pD2 in the data set filed under Rattus norvegicus [1] is 8.7. Usually clearance stands for the rate of elimination divided by the concentration. A low value points to a low capacity for elimination. The molecule `CCNC(=O)[C@@H]1CCCN1C(=O)[C@H](CCCNC(=N)N)NC(=O)[C@H](CC(C)C)NC(=O)[C@@H](Cc1c[nH]c2ccccc12)NC(=O)[C@H](Cc1ccc(O)cc1)NC(=O)[C@H](CO)NC(=O)[C@H](Cc1c[nH]c2ccccc12)NC(=O)[C@H](Cc1c[nH]cn1)NC(=O)[C@@H]1CCC(=O)N1` [DESLORELIN] returned a clearance in data set [2] of 34.3 mL/min/kg. Further, in the data set filed under Rattus norvegicus [1], the pD2 was determined as 11.33.

`CCNC(=O)[C@@H]1CCCN1C(=O)[C@H](CCCN=C(N)N)NC(=O)[C@H](CC(C)C)NC(=O)[C@@H](Cc1c[nH]c2ccccc12)NC(=O)[C@H](Cc1ccc(O)cc1)N(C)C(=O)[C@H](CO)NC(=O)[C@H](Cc1c[nH]c2ccccc12)NC(=O)[C@H](Cc1c[nH]cn1)NC(=O)[C@@H]1CCC(=O)N1` showed a clearance in data set [2] of 11.1 mL/min/kg. Also, the pD2 in the data set filed under Rattus norvegicus [1] was 10.55. For orientation: half-life means how long it takes for the measured level to halve. Molecule `CCNC(=O)[C@@H]1CCCN1C(=O)[C@H](CCCN=C(N)N)NC(=O)C(CC(C)C)NC(=O)C(CC(C)C)NC(=O)[C@H](Cc1ccc(O)cc1)NC(=O)[C@H](CO)NC(=O)[C@H](Cc1c[nH]c2ccccc12)NC(=O)[C@H](Cc1c[nH]cn1)N(C)C(=O)[C@@H]1CCC(=O)N1` (stereo in doubt) [listing 1 of 3 here] had a clearance in data set [2] of 7.16 mL/min/kg. The molecule also showed a half-life with chymotrypsin of 7 min.

In the data set filed under Rattus norvegicus [1], `CCNC(=O)[C@@H]1CCCN1C(=O)[C@H](CCCN=C(N)N)NC(=O)C(CC(C)C)NC(=O)C(CC(C)C)NC(=O)[C@H](Cc1ccc(O)cc1)NC(=O)[C@H](CO)NC(=O)[C@H](Cc1c[nH]c2ccccc12)NC(=O)[C@H](Cc1c[nH]cn1)N(C)C(=O)[C@@H]1CCC(=O)N1` (stereo in doubt) [listing 2 of 3 here] registered a pD2 of 8.22. In the case of `CCNC(=O)[C@@H]1CCCN1C(=O)[C@H](CCCN=C(N)N)NC(=O)[C@H](CC(C)C)NC(=O)[C@@H](Cc1c[nH]c2ccccc12)NC(=O)[C@H](Cc1ccc(O)cc1)NC(=O)[C@H](CO)N(C)C(=O)[C@H](Cc1c[nH]c2ccccc12)NC(=O)[C@H](Cc1c[nH]cn1)NC(=O)[C@@H]1CCC(=O)N1`, the T1/2 in the data set listed under Rattus norvegicus [3] was 39.1 min. Molecule `CC(C)C[C@H](NC(=O)[C@@H](Cc1ccc2ccccc2c1)NC(=O)[C@H](Cc1ccc(O)cc1)NC(=O)[C@H](CO)NC(=O)[C@H](Cc1c[nH]c2ccccc12)NC(=O)[C@H](Cc1c[nH]cn1)NC(=O)[C@@H]1CCC(=O)N1)C(=O)N[C@@H](CCCN=C(N)N)C(=O)N1CCC[C@H]1C(=O)N(C)CC(N)=O` returned a clearance in data set [2] of 3.55 mL/min/kg. In the data set filed under Rattus norvegicus [1], this molecule returned a pD2 of 11.87.

`CC(C)C[C@H](NC(=O)[C@@H](Cc1ccc2ccccc2c1)N(C)C(=O)[C@H](Cc1ccc(O)cc1)NC(=O)[C@H](CO)NC(=O)[C@H](Cc1c[nH]c2ccccc12)NC(=O)[C@H](Cc1c[nH]cn1)NC(=O)[C@@H]1CCC(=O)N1)C(=O)N[C@@H](CCCN=C(N)N)C(=O)N1CCC[C@H]1C(=O)NCC(N)=O` registered a pD2 in the data set filed under Rattus norvegicus [1] of 8.3. In turn, `CCNC(=O)[C@@H]1CCCN1C(=O)[C@H](CCCN=C(N)N)NC(=O)[C@H](CC(C)C)NC(=O)[C@@H](CC(C)C)NC(=O)[C@H](Cc1ccc(O)cc1)N(C)C(=O)[C@H](CO)NC(=O)[C@H](Cc1c[nH]c2ccccc12)NC(=O)[C@H](Cc1c[nH]cn1)NC(=O)[C@@H]1CCC(=O)N1` displayed a T1/2 in the data set listed under Rattus norvegicus [3] of 42 min. `CC(C)C[C@@H](C(=O)N[C@@H](CCCN=C(N)N)C(=O)N1CCC[C@H]1C(=O)NCC(N)=O)N(C)C(=O)[C@@H](Cc1ccc2ccccc2c1)NC(=O)[C@H](Cc1ccc(O)cc1)NC(=O)[C@H](CO)NC(=O)[C@H](Cc1c[nH]c2ccccc12)NC(=O)[C@H](Cc1c[nH]cn1)NC(=O)[C@@H]1CCC(=O)N1` returned a pD2 in the data set filed under Rattus norvegicus [1] of 12.35. Regarding `CCNC(=O)[C@@H]1CCCN1C(=O)[C@H](CCCN=C(N)N)NC(=O)[C@H](CC(C)C)NC(=O)[C@@H](Cc1c[nH]c2ccccc12)NC(=O)[C@H](Cc1ccc(O)cc1)NC(=O)[C@H](CO)N(C)C(=O)[C@H](Cc1c[nH]c2ccccc12)NC(=O)[C@H](Cc1cnc[nH]1)NC(=O)[C@@H]1CCC(=O)N1`, in data set [2], the clearance turned out to be 19.9 mL/min/kg. In data set [2], `CC(C)C[C@H](NC(=O)[C@@H](Cc1ccc2ccccc2c1)NC(=O)[C@H](Cc1ccc(O)cc1)NC(=O)[C@H](CO)NC(=O)[C@H](Cc1c[nH]c2ccccc12)NC(=O)[C@H](Cc1c[nH]cn1)N(C)C(=O)[C@@H]1CCC(=O)N1)C(=O)N[C@@H](CCCN=C(N)N)C(=O)N1CCC[C@H]1C(=O)NCC(N)=O` showed a clearance of 4.13 mL/min/kg. Besides, in the data set listed under Rattus norvegicus [1], the pD2 is listed as 8.18. In data set [2], `CCNC(=O)[C@@H]1CCCN1C(=O)[C@H](CCCN=C(N)N)NC(=O)[C@H](CC(C)C)NC(=O)[C@@H](CC(C)C)N(C)C(=O)[C@H](Cc1ccc(O)cc1)NC(=O)[C@H](CO)NC(=O)[C@H](Cc1c[nH]c2ccccc12)NC(=O)[C@H](Cc1cnc[nH]1)NC(=O)[C@@H]1CCC(=O)N1` displayed a clearance of 21 mL/min/kg. Further, in the data set with chymotrypsin, the half-life worked out at 1 min. Molecule `CCNC(=O)[C@@H]1CCCN1C(=O)[C@H](CCCN=C(N)N)NC(=O)C(CC(C)C)NC(=O)C(CC(C)C)NC(=O)[C@H](Cc1ccc(O)cc1)NC(=O)[C@H](CO)NC(=O)[C@H](Cc1c[nH]c2ccccc12)NC(=O)[C@H](Cc1c[nH]cn1)N(C)C(=O)[C@@H]1CCC(=O)N1` (stereo in doubt) [listing 3 of 3 here] returned a T1/2 in the data set listed under Rattus norvegicus [3] of 48 min. In turn, `CCNC(=O)[C@@H]1CCCN1C(=O)[C@H](CCCN=C(N)N)NC(=O)[C@H](CC(C)C)NC(=O)[C@@H](Cc1c[nH]c2ccccc12)NC(=O)[C@H](Cc1ccc(O)cc1)NC(=O)[C@H](CO)NC(=O)[C@H](Cc1c[nH]c2ccccc12)NC(=O)[C@H](Cc1ccccc1)NC(=O)[C@@H]1CCC(=O)N1` ([pGlu]FWSY[dW]LRP-NHEt) came in with a T1/2 in the data set filed under Rattus norvegicus [3] of 10.8 min. The clearance in data set [2] came out at 28.8 mL/min/kg.

In the data set filed under Rattus norvegicus [1], `CCNC(=O)[C@@H]1CCCN1C(=O)[C@H](CCCN=C(N)N)NC(=O)[C@H](CC(C)C)NC(=O)[C@@H](Cc1c[nH]c2ccccc12)NC(=O)[C@H](Cc1ccc(O)cc1)NC(=O)[C@H](CO)NC(=O)[C@H](Cc1cccc2ccccc12)NC(=O)[C@H](Cc1c[nH]cn1)NC(=O)[C@@H]1CCC(=O)N1` displayed a pD2 of 11.49.

Turning to `CC(C)C[C@H](NC(=O)[C@@H](Cc1c[nH]c2ccccc12)NC(=O)[C@H](Cc1ccc(O)cc1)NC(=O)[C@H](CO)NC(=O)[C@H](Cc1c[nH]c2ccccc12)NC(=O)[C@H](Cc1c[nH]cn1)NC(=O)[C@@H]1CCC(=O)N1)C(=O)N[C@@H](CCCN=C(N)N)C(=O)N1CCC[C@H]1C(=O)N(C)CC(N)=O`, the clearance in data set [2] was found to be 4.32 mL/min/kg. Besides, in the data set filed under Rattus norvegicus [1], the pD2 was 10.05. The like results for `CCNC(=O)[C@@H]1CCCN1C(=O)[C@H](CCCN=C(N)N)NC(=O)[C@H](CC(C)C)NC(=O)[C@@H](Cc1c[nH]c2ccccc12)NC(=O)[C@H](Cc1ccc(O)cc1)NC(=O)[C@H](CO)NC(=O)[C@H](Cc1cccc2ccccc12)N(C)C(=O)[C@H](Cc1c[nH]cn1)NC(=O)[C@@H]1CCC(=O)N1` were, in that order, 15.1 mL/min/kg and 8.35. `CC(C)C[C@H](NC(=O)[C@@H](Cc1ccc2ccccc2c1)NC(=O)[C@H](Cc1ccc(O)cc1)NC(=O)[C@H](CO)NC(=O)[C@H](Cc1c[nH]c2ccccc12)NC(=O)[C@H](Cc1ccccc1)NC(=O)[C@@H]1CCC(=O)N1)C(=O)N[C@@H](CCCN=C(N)N)C(=O)N1CCC[C@H]1C(=O)NCC(N)=O` returned a pD2 in the data set filed under Rattus norvegicus [1] of 10.23. Still for that read-out and setting: with `CC(C)C[C@H](NC(=O)[C@@H](Cc1ccc2ccccc2c1)NC(=O)[C@H](Cc1ccc(O)cc1)NC(=O)[C@H](CO)NC(=O)[C@H](Cc1cccc2ccccc12)NC(=O)[C@H](Cc1c[nH]cn1)NC(=O)[C@@H]1CCC(=O)N1)C(=O)N[C@@H](CCCN=C(N)N)C(=O)N1CCC[C@H]1C(=O)NCC(N)=O` the figure was 11.55. `CCNC(=O)[C@@H]1CCCN1C(=O)[C@H](CCCN=C(N)N)N(C)C(=O)[C@H](CC(C)C)NC(=O)[C@@H](Cc1c[nH]c2ccccc12)NC(=O)[C@H](Cc1ccc(O)cc1)NC(=O)[C@H](CO)NC(=O)[C@H](Cc1c[nH]c2ccccc12)NC(=O)[C@H](Cc1c[nH]cn1)NC(=O)[C@@H]1CCC(=O)N1`: in data set [2], the clearance was 25 mL/min/kg. The molecule also showed a pD2 in the data set listed under Rattus norvegicus [1] of 9.35. Turning to `CCNC(=O)[C@@H]1CCCN1C(=O)[C@H](CCCNC(=N)N)NC(=O)[C@H](CC(C)C)N(C)C(=O)[C@@H](Cc1c[nH]c2ccccc12)NC(=O)[C@H](Cc1ccc(O)cc1)NC(=O)[C@H](CO)NC(=O)[C@H](Cc1c[nH]c2ccccc12)NC(=O)[C@H](Cc1c[nH]cn1)NC(=O)[C@@H]1CCC(=O)N1` [LUTRELIN], the clearance in data set [2] was found to be 19.5 mL/min/kg. The molecule further came in with a pD2 in the data set listed under Rattus norvegicus [1] of 10.7. On to `CCNC(=O)[C@@H]1CCCN1C(=O)[C@H](CCCN=C(N)N)NC(=O)[C@H](CC(C)C)NC(=O)[C@@H](CC(C)C)NC(=O)[C@H](Cc1ccc(O)cc1)N(C)C(=O)[C@H](CO)NC(=O)[C@H](Cc1c[nH]c2ccccc12)NC(=O)[C@H](Cc1cnc[nH]1)NC(=O)[C@@H]1CCC(=O)N1`, for which the clearance in data set [2] turned out to be 8.2 mL/min/kg. The molecule further registered a half-life in the data set on chymotrypsin above 60 min. Regarding `CCNC(=O)[C@@H]1CCCN1C(=O)[C@H](CCCN=C(N)N)NC(=O)[C@H](CC(C)C)NC(=O)[C@@H](CC(C)C)N(C)C(=O)[C@H](Cc1ccc(O)cc1)NC(=O)[C@H](CO)NC(=O)[C@H](Cc1c[nH]c2ccccc12)NC(=O)[C@H](Cc1c[nH]cn1)NC(=O)[C@@H]1CCC(=O)N1`, the T1/2 in the data set listed under Rattus norvegicus [3] was found to be 54 min. The molecule also gave a pD2 in the data set listed under Rattus norvegicus [1] of 9.61. Turning to `CCNC(=O)[C@@H]1CCCN1C(=O)[C@H](CCCN=C(N)N)NC(=O)[C@H](CC(C)C)NC(=O)[C@@H](CC(C)C)NC(=O)[C@H](Cc1ccc(O)cc1)NC(=O)[C@H](CO)NC(=O)[C@H](Cc1c[nH]c2ccccc12)NC(=O)[C@H](Cc1ccccc1)NC(=O)[C@@H]1CCC(=O)N1` ([pGlu]FWSY[dL]LRP-NHEt), the T1/2 in the data set listed under Rattus norvegicus [3] turned out to be 2.2 min. The molecule further gave a clearance in data set [2] of 25.4 mL/min/kg.
